These results are taken from ChEMBL document CHEMBL3817728, “Synthesis, Evaluation, and Mechanism Study of Novel Indole-Chalcone Derivatives Exerting Effective Antitumor Activity Through Microtubule Destabilization in Vitro and in Vivo” (J Med Chem, 2016).

The test system of data set [1] is A549. The experiment in a line: Cytotoxicity against human A549 cells assessed as cell viability after 48 hrs by MTT assay. To be noted: A549, 48 h. The format is functional, cell-based. The method, boiled down: (§1)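 Cancer cell lines treated with compound for 48 h, and viability read by MTT assay. IC50 given as mean ± SD from at least three independent experiments.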

A short description of data set [2]: Metabolic stability in Sprague-Dawley rat liver microsomes assessed as compound remaining at 60 mins in presence of NADPH regenerating system by HPLC method. The class given is ADME. To be noted: read-out: Stability. The method in brief: (§2)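 Test compound incubated with rat liver microsomes at 37 ℃ in buffer containing an NADPH regenerating system for the stated time. Remaining parent compound was quantified by HPLC.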
In general terms: Microsomes from liver hold many membrane-bound enzymes, among them those of drug oxidation.

Data set [3] is described as follows: Cytotoxicity against human A2780/TAX cells assessed as growth inhibition after 48 hrs by MTT assay. The format is functional, cell-based. The method in brief: (§3)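 Drug-resistant lines were tested by a 48 h MTT viability assay. IC50 was derived from dose-response curves and reported as mean ± SE of at least three independent experiments.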
On the technique in general: Tetrazolium assays rely on reduction of a dye to a coloured formazan, in cell work by metabolically active cells.

The nature of data set [4]: Cytotoxicity against human HCT8/VCT cells assessed as growth inhibition after 48 hrs by MTT assay. The class given is functional, cell-based. The method, boiled down: as §3
The nature of data set [5]: Metabolic stability in Sprague-Dawley rat liver microsomes assessed as compound remaining at 120 mins in presence of NADPH regenerating system by HPLC method. The format is ADME. To be noted: read-out: Stability. The method in brief:
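Rat liver microsomes incubated with compound at 37 ℃ for indicated times in buffer containing NADPH regenerating system; residual parent determined by HPLC.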

Data set [6] in a line: Cytotoxicity against human Bel7402 cells assessed as cell viability after 48 hrs by MTT assay. The format is functional, cell-based. To be noted: Bel-7402, 48 h. The method in brief:
as §1

The next data set deals with HeLa. Put plainly: Cytotoxicity against human HeLa cells assessed as cell viability after 48 hrs by MTT assay. The class given is functional, cell-based. The method, boiled down:
as §1

Data set [7] can be described thus: Cytotoxicity against human HCT8 cells assessed as cell viability after 48 hrs by MTT assay. The format is functional, cell-based. To be noted: HCT-8, 48 h. The method, boiled down:
as §1

In data set [8] the test system is A2780. Put plainly: Cytotoxicity against human A2780 cells assessed as cell viability after 48 hrs by MTT assay. To be noted: A2780, 48 h. The class given is functional, cell-based. The method in brief:
as §1

Data set [9] is described as follows: Metabolic stability in Sprague-Dawley rat liver microsomes assessed as compound remaining at 90 mins in presence of NADPH regenerating system by HPLC method. The settings on record: read-out: Stability. The format is ADME. The method, boiled down: as §2
Data set [10] is described as follows: Metabolic stability in Sprague-Dawley rat liver microsomes assessed as compound remaining at 30 mins in presence of NADPH regenerating system by HPLC method. To be noted: read-out: Stability. The format is ADME. The method, boiled down: as §2
A short description of data set [11]: Cytotoxicity against human MCF7/DX cells assessed as growth inhibition after 48 hrs by MTT assay. The format is functional, cell-based. The method in brief: as §3
Data set [12] relates to A549. Put plainly: Resistance index, ratio of IC50 for human A549/CDDP cells to IC50 for human A549 cells. The format is functional.
A short description of data set [13]: Cytotoxicity against human A549/CDDP cells assessed as growth inhibition after 48 hrs by MTT assay. The class given is functional, cell-based. To be noted: A549, 48 h. The method, boiled down:
as §3

The test system of data set [14] is MCF7. Put plainly: Cytotoxicity against human MCF7 cells assessed as cell viability after 48 hrs by MTT assay. The class given is functional, cell-based. The settings on record: MCF7, 48 h. The method, boiled down:
as §1

Data set [15] relates to MCF7. Put plainly: Resistance index, ratio of IC50 for human MCF7/DX cells to IC50 for human MCF7 cells. The format is functional.
Data set [16] deals with A2780. The experiment in a line: Resistance index, ratio of IC50 for human A2780/TAX cells to IC50 for human A2780 cells. The class given is functional.
A further data set deals with HCT-8. The experiment in a line: Resistance index, ratio of IC50 for human HCT8/VCT cells to IC50 for human HCT8 cells. The format is functional.
For data set [17], the system named is A549. Put plainly: Antitumor activity against human A549 cells xenografted in BALB/c nude mouse assessed as tumor growth inhibition at 30 mg/kg, ip administered every other day for 1 month measured every other day post dose relative to vehicle-treated control. The format is functional. To be noted: read-out: TGI. In general terms: In xenograft studies the graft and the host belong to different species.

Data set [18] is described as follows: Solubility of the compound in sodium phosphate buffer at pH 7.4 at 25 +/- 1 degC. The class given is physicochemical.
The test system of the next data set is Mus musculus. The experiment in a line: Toxicity in BALB/c nude mouse xenografted with human A549 cells assessed as loss of body weight at 30 mg/kg, ip administered every other day for 1 month measured every other day post dose relative to vehicle-treated control. The format is organism-based. The settings on record: in vivo.

As to `COc1ccc(/C=C\c2cc(OC)c(OC)c(OC)c2)cc1O` [COMBRETASTATIN A4], the IC50 with A549 [1] was 5 nM; in data set [3] it was 58 nM; in data set [4], 5 nM; in data set [6], 3 nM; in the data set on HeLa, 12 nM; in [7] it was 1.7 nM. Moreover, the IC50 came to 9 nM in the data set with A2780 [8] and 27 nM in [11]. The remaining at 1 h in data set [2] worked out at 28.6%. For the same molecule, in [5], the remaining at 2 h is 20.7%. In addition, the remaining at 1.5 h in data set [9] worked out at 23.1%. Further, the remaining at 0.5 h in data set [10] was determined as 68.1%.

As to `CC[C@]1(O)C[C@H]2CN(CCc3c([nH]c4ccccc34)[C@@](C(=O)OC)(c3cc4c(cc3OC)N(C=O)[C@H]3[C@@](O)(C(=O)OC)[C@H](OC(C)=O)[C@]5(CC)C=CCN6CC[C@]43[C@@H]65)C2)C1` [VINCRISTINE], the “Ratio IC50” value was found to be 9.2 in the data set with A549 [12], 12.9 with MCF7 [15], 6.46 with A2780 [16] and 22.5 with HCT-8. In addition, the IC50 was found to be 61 nM in the data set on A549 [1]; 561 nM in [13]; 168 nM in data set [3]; 7860 nM in data set [4]; 98 nM in the data set with MCF7 [14]; 350 nM in data set [7]. In addition, the IC50 is 26 nM in the data set on A2780 [8] and 1260 nM in [11].

With `COc1ccc(/C=C\c2cc(OC)c(OC)c(OC)c2)cc1OP(=O)(O)O` [FOSBRETABULIN], the inhibition in vivo at 30 mg/kg with A549 [17] is 52.2%.

`COc1ccc2c(/C=C(\C)C(=O)c3cc(OC)c(OC)c(OC)c3)cn(P(=O)([O-])[O-])c2c1.[Na+].[Na+]` registered a solubility in data set [18] of 125 mg/mL. For the same molecule, the IC50 in the data set on A549 [1] is 56 nM; in the data set on MCF7 [14], 38 nM; in data set [6], 61 nM; in the data set with HeLa it was 78 nM; in data set [7], 92 nM; in the data set on A2780 [8], 43 nM. The Activity entry in the data set with Mus musculus was “Non-toxic”. The inhibition in vivo at 30 mg/kg in the data set on A549 [17] is 70.4%.

For the molecule `COc1cccc2c1C(=O)c1c(O)c3c(c(O)c1C2=O)C[C@@](O)(C(=O)CO)C[C@@H]3O[C@H]1C[C@H](N)[C@H](O)[C@H](C)O1` [DOXORUBICIN], the “Ratio IC50” value in the data set on A549 [12] stood at 1.44; in the data set with MCF7 [15], 49.4; with A2780 [16] it was 3.35; in the data set with HCT-8, 1.29. Further, the IC50 was found to be 2170 nM with A549 [1]; 3140 nM in [13]; 3290 nM in data set [3]; 1510 nM in data set [4]; 1170 nM in data set [7]; 980 nM in the data set on A2780 [8]. For the same molecule, the IC50 in data set [11] turned out to be 50400 nM.

What is called IC50 is the concentration that gives 50% inhibition. The term solubility denotes how much of the substance goes into solution per volume. The low end stands for a poorly soluble substance, the high end for a readily soluble substance.
